# Target: Transcriptional enhancer factor TEF-1 (Homo sapiens, UniProt P28347)
# Assay: Inhibition of NL-tagged YAP (unknown origin) interaction with myc-tagged human TEAD1 preincubated for 1 hr followed by NL-tagged YAP addition by NanoGlo assay
# How it was run: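 Myc-TEAD1 from transfected HeLa lysate was captured with anti-myc antibody on protein-G-coated 96-well plates. Wells were pretreated with compound in PBS for 1 h at 4 °C, then co-incubated with lysate from HeLa cells expressing YAP–nanoluciferase. After four PBS washes, bound YAP–NL was read with NanoGlo.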
# Sequence of Transcriptional enhancer factor TEF-1 (P28347 whole entry): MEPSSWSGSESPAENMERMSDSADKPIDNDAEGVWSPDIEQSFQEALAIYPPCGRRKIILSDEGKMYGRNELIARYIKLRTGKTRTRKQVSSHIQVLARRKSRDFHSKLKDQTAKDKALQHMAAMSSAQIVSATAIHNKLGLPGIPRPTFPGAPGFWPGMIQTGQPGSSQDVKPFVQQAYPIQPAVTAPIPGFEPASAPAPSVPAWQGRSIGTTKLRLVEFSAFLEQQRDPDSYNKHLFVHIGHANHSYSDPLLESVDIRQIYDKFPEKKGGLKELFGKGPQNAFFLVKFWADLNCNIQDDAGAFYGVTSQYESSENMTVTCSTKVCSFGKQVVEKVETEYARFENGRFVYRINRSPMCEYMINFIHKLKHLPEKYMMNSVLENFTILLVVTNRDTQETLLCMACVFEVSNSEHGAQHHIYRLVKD
smiles,measurement,value
Cc1ccc2c(c1)c1c3n2CCN(C[C@H](O)CN2CCN(C(=O)c4ccco4)CC2)[C@@H]3CCC1,IC50,48 µM

# — BindingDB's records for doi:10.1021/acs.jmedchem.8b01402 (University of Bristol, 2019)
